Reference: paper PMC8669716 (ACS Pharmacology & Translational Science, 2021)
pEC50, pIC50: −log10 of the molar value.

Key:
[1] = target: T1, human recombinant LSD1 enzyme (Homo sapiens, UniProt O60341); assay: LSD1 HTRF assay; format: biochemical
AML cell line TF-1a = assay: AML cell viability; format: cell-based; conditions: for pEC50: TF-1a, read-out: EC50 viability, AML cell lines
SCLC patients = conditions: cited from earlier work
SCLC cell line NCI-H510A = assay: SCLC cell viability; format: cell-based; conditions: Homo sapiens, 240 h, read-out: EC50 viability NCI-H510A
LSD1 in MV(4;11) cells = LSD1 in MV(4;11) cells (Homo sapiens, UniProt O60341); assay: LSD1 target engagement; format: cell-based; conditions: 24 h, 2000, 200, 20 and 2 nM
[2] = target: recombinant LSD1 / GFI1B SNAG domain peptide interaction (Homo sapiens, UniProt O60341); assay: GFI1B-peptide/LSD1 interaction assay; format: binding; conditions: 2 μM, 200 nM, 20 nM and 2 nM
[3] = target: INSM1/LSD1 interaction in NCI-H510A cells (Homo sapiens, UniProt O60341); assay: INSM1/LSD1 interaction ELISA on NCI-H510A lysates; format: cell-based; conditions: 24 h, 2000, 200, 20 and 2 nM
[4] = system: GRP gene expression in NCI-H510A cells; assay: GRP gene expression by qRT-PCR; format: cell-based; conditions: 6 days, 2000, 200, 20 and 2 nM
How it was run: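 NCI-H510A SCLC cells (mycoplasma-free) seeded at 0.5 million per 5 mL complete RPMI-1640 (10% FBS, 2 mM l-glutamine). They were treated with test compound at 2000, 200, 20 and 2 nM for 6 days at 37 °C, 5% CO2. Pellets of 0.5 million cells were PBS-washed and stored at −80 °C, then total RNA was extracted for qRT-PCR of GRP; N = 1, n = 3.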

RR-AML patients = conditions: cited from earlier work
[5] = Stability in aqueous buffer; format: physicochemical; conditions: aqueous buffer at 37 °C, LCMS, day 6
How it was run: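 A 20 mM DMSO solution of test compound was diluted with PBS and held at 37 °C. Samples were analysed by LCMS at T = 0, 4 and 6 days, using one of three compound-specific HPLC method conditions.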

[6] = cited from earlier work
[7] = target: T1, human recombinant LSD1 enzyme; assay: LSD1 peroxidase; format: biochemical
[8] = target: T2, human recombinant LSD2 enzyme (Homo sapiens, UniProt Q8NB78); assay: LSD2 HTRF assay; format: biochemical; conditions: read-out: LSD2 inhibition
T2 sequence (Q8NB78 1-822): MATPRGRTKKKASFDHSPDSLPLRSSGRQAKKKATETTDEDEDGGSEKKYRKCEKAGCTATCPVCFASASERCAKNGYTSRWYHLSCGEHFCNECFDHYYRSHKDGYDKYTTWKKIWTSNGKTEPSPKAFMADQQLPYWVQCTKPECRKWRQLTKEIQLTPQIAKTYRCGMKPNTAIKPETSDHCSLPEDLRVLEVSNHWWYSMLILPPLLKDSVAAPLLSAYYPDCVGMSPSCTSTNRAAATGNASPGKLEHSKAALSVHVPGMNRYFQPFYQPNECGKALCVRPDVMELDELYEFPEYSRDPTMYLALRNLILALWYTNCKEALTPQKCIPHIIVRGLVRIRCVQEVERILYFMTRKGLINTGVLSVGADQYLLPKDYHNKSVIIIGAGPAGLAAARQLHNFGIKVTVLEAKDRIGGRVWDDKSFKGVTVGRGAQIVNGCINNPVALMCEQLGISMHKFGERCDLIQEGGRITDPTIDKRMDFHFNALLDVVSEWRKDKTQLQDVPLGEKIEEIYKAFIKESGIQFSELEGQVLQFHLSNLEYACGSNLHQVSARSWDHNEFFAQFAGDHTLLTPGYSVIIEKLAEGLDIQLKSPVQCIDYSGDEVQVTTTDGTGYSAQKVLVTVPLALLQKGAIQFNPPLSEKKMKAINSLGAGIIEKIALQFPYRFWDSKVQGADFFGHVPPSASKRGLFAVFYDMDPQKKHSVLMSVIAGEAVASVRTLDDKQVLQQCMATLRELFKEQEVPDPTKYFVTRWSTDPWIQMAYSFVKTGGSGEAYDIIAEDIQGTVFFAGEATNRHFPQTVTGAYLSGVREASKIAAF

[9] = system: CD11b induction in THP-1 cells; assay: AML differentiation: CD11b by flow cytometry; format: cell-based; conditions: THP-1, 0.02 to 2000 nM, 96 h
LSD1 in NCI-H510A cells = LSD1 in NCI-H510A cells (Homo sapiens, UniProt O60341); assay: LSD1 target engagement; format: cell-based; conditions: 24 h, 2000, 200, 20 and 2 nM
[10] = target: T1, human recombinant LSD1 enzyme; conditions: incubation at 10-fold IC50, 100-fold dilution

In the case of `O=C(O)c1ccc(CN2CCC(CN[C@@H]3C[C@H]3c3ccccc3)CC2)cc1` [GSK-2879552], the “fold less active than iadademstat in the LSD1 HTRF assay” value [1] is listed as 491 fold, the “fold less active than iadademstat in the (TF-1a) AML viability assays” value (AML cell line TF-1a) is listed as 849 fold and the G3/4 encephalopathy (SCLC patients) is listed as 10%.
In the case of `c1ccc([C@@H]2C[C@H]2NC2CCNCC2)cc1` [OG-668], the pEC50 (SCLC cell line NCI-H510A) was 8.93, the “LSD1 TE” value (LSD1 in MV(4;11) cells) was “high LSD1 TE at all concentrations tested” and the “disruption of LSD1/GFI1B interaction” value [2] was “shows reduction of the LSD1/GFI1B interaction in the 2 μM to 2 nM range”. The “disruption of LSD1/INSM1 PPI” value [3] was “reduction of the LSD1/INSM1 interaction at all four concentrations” and the “effect on GRP expression” value [4] was “reduce GRP expression at all concentrations”.
For `CN1CCN(C(=O)[C@H](CCCN[C@@H]2C[C@H]2c2ccc(F)cc2)NC(=O)c2ccc(-n3ccnn3)cc2)CC1` [bomedemstat], the “fold less active than iadademstat in the LSD1 HTRF assay” value [1] was 174 fold and the “fold less active than iadademstat in the (TF-1a) AML viability assays” value (AML cell line TF-1a) was 345 fold.
For `N[C@H]1CC[C@H](N[C@@H]2C[C@H]2c2ccccc2)CC1` [iadademstat], the pEC50 (SCLC cell line NCI-H510A) is given as 9.80, the “effect on GRP expression” value [4] is given as “most potently inhibits the expression of the neuroendocrine biomarker (including at 2 nM)” and the safety and tolerability (RR-AML patients) is given as “safe and well-tolerated”.
In the case of `C#CCN(C)Cc1ccccc1` [pargyline], the pEC50 (AML cell line TF-1a) was < 5.70 and the pEC50 (SCLC cell line NCI-H510A) was < 5.70.
In the case of `NNCCc1ccccc1` [phenelzine], the “T = 6 days purity (parent compound remaining)” value [5] was 4%, the pEC50 (AML cell line TF-1a) was < 5.70 and the pEC50 (SCLC cell line NCI-H510A) was < 5.70.
For `COc1ccc(-c2c(-c3ccc(C#N)c(F)c3)nc(N3CCC(N)CC3)n(C)c2=O)cc1F` [pulrodemstat], the pEC50 (SCLC cell line NCI-H510A) is listed as 8.75, the half-life ([6]; humans) is listed as “≈ 70 h” and the adverse events reported ([6]; monotherapy) is listed as “Thrombocytopenia and neutropenia events”.
With `C/C(=N\NC(=O)c1cccc(S(=O)(=O)N2CCN(C)CC2)c1)c1cc(Cl)ccc1O` [seclidemstat] the pIC50 ([1]; LSD1 IC50, HTRF assay) was 5.89, the pIC50 [7] was 5.62 and the inhibition at 10 µM [8] was < 50%. For the same molecule, the “T = 6 days purity (parent compound remaining)” value [5] was 72%, the pEC50 (SCLC cell line NCI-H510A) was 6.73 and the “induction of CD11b marker” value [9] was “does not induce the CD11b marker”. For the same molecule, the “LSD1 TE” value (LSD1 in NCI-H510A cells) was “did not show any significant LSD1 TE at the concentrations tested”, the “disruption of LSD1/GFI1B interaction” value [2] was “does not disrupt the LSD1/GFI1B interaction” and the “disruption of LSD1/INSM1 PPI” value [3] was “totally inactive”. For the same molecule, the “effect on GRP expression” value [4] was “does not impact GRP expression” and the “recovery of LSD1 activity upon jump dilution” value [10] was 62%.
